Screening results as filed in PubChem.
M5 ag = CHRM5 agonism in calcium assay. P08912. CHO-K1 hM5 cells, Fluo-8 calcium fluorescence; 0% DMSO wells, 100% maximal acetylcholine response. activation, % at 3 µM. AID 624037. actives 0.19% (n = 360,000);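 active means activation above the run's mean over test compounds plus 3 SD, cut at about 23% in these data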;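 further: signal is peak over basal fluorescence ratio across the kinetic read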
M4 antag = blocks acetylcholine activation of human M4 receptor; CHO-hM4 cells, ACh EC80, Fluo-8 calcium fluorescence; inhibition, % at 3 µM; actives 0.73% (n = 360,000); AID 624125;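 active means inhibition above its plate's cutoff, the mean inhibition of sample wells plus 3 SD, cut at about 27% in these data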;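 further: 0% = acetylcholine EC80 with DMSO and 100% = DMSO without agonist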
Target sequence (P08173 whole entry, looked up): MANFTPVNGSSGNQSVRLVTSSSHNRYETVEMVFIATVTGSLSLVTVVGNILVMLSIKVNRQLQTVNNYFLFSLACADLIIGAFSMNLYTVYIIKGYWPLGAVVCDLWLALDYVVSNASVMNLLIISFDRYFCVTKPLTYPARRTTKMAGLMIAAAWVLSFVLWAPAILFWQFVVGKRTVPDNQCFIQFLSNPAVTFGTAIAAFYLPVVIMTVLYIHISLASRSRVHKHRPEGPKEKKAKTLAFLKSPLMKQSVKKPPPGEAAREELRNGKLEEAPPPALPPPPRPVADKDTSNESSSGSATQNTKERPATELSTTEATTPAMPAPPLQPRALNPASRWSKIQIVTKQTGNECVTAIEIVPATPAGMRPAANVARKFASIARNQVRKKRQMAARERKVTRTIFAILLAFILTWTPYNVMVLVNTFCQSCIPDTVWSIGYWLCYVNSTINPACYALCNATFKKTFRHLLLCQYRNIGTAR
CHRM5 antagonist = blocks acetylcholine activation of human M5 receptor | AID 624040 | actives 0.59% (n = 360,000) | inhibition, % at 3 µM | P08912 | CHO-hM5 cells, Fluo-8 calcium fluorescence, ACh EC80;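 active means inhibition above a per-plate cutoff, the mean of that plate's test compounds plus 3 SD, cut at about 27% in these data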;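 further: 0% = acetylcholine EC80 with DMSO and 100% = DMSO without agonist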
M4 ag = CHRM4 agonism in calcium assay; P08173; CHO-K1 hM4/Gqi5, Fluo-8 calcium fluorescence; vehicle 0%, full acetylcholine response 100%; activation, % at 3 µM; actives 0.14% (n = 360,000); AID 624127;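 active means activation above the run mean over all test wells plus 3 SD, cut at about 32% in these data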;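 further: peak over basal fluorescence ratio per well then scaled between controls; 0% = DMSO wells and 100% = acetylcholine at EC100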
CHRM4 PAM = CHRM4 positive allosteric modulation. activation, % at 3 µM. AID 624126. CHO-K1 hM4/Gqi5, Fluo-8 calcium fluorescence, ACh EC20; 0% = ACh EC20, 100% = maximal ACh. P08173. actives 0.4% (n = 360,000);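 active means activation above its plate's cutoff, the mean activation of sample wells plus 3 SD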
M5 PAM = potentiates acetylcholine response at human M5 receptor. P08912. CHO-K1 hM5, Fluo-8 calcium, ACh EC20 PAM; 0% = ACh EC20, 100% = ACh EC100. activation, % at 3 µM. actives 0.3% (n = 360,000);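 active means activation above the run cutoff, the mean activation of all test compounds plus 3 SD, cut at about 18% in these data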
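System – CHO-K1 hM5 cells · Compound – 3 µM, single dose · Incubation – compound preincubation 140 s before EC20 acetylcholine addition · Technique – Fluo-8 calcium fluorescence · Measure – Max/basal fluorescence ratio as % of EC20–EC100 ACh window · Benchmarks – low control EC20 acetylcholine (0%), high control EC100 acetylcholine (100%) · Replication – singlicate, one well per test compound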
* hit, by the source's call; ! = not confirmed by another sample. A selection: hits, their analogues and other compounds. The true share with any hit is near 1.8%.

SMILES	M5 ag	M4 antag	CHRM5 antagonist	M4 ag	CHRM4 PAM	M5 PAM
CCc1nc2ccc(C(=O)NCCc3c[nH]c4ccccc34)cn2c1N(C)CCCc1ccccc1	-1.8	22.8	14.7	1.7	-16.0	-11.0
CCOC(=O)C1(C)CCCN1C(=O)c1ccc2ccccc2c1 (configuration not stated)	-1.5	-12.6	-1.8	0.6	3.1	1.1
CN(C)c1ccc(-c2csc(C(C)(O)c3cccc(F)c3)n2)cc1 (configuration not stated)	0.3	-1.6	13.7	6.8	-6.7	-8.2
Cn1c(=O)c2cc(NC(=S)NCc3ccccc3F)ccc2n1Cc1cccc(C(F)(F)F)c1	2.9	-15.3	9.3	7.8	-2.3	-5.3
O=c1[nH]c(C2CCN(S(=O)(=O)c3ccc(S(=O)(=O)NC4CC4)cc3)CC2)nc2c1nnn2Cc1ccc(F)cc1	-5.2	17.7	10.6	1.9	-19.6	-2.4
O=C1NC[C@H](CCCCN2C[C@H](Cc3ccc(O)cc3)N(CCc3ccc(O)cc3)C(=O)C2=O)N(CCc2ccc(O)cc2)C1=O	3.6	-11.3	-15.1	1.8	-0.2	7.9
CC1CCC(NS(=O)(=O)c2ccc(N3CCCC3=O)cc2)CC1 (configuration not stated)	8.1	32.0*	16.9	30.6	-12.8	13.7
O=C(C[C@H]1CC[C@@H](NS(=O)(=O)c2ccccc2)[C@@H](CO)O1)NCc1ccc(Cl)c(Cl)c1	0.2	-10.6	14.3	13.9	3.1	-3.6
CCc1nc2ccc(C(=O)NCCOc3ccc(OC)cc3)cn2c1N(CCC(C)C)CCN(C)C	-9.5	-6.9	5.5	3.8	1.8	1.4
O=C(Nc1ccc2c(c1)OCO2)c1cc(C2CCCCN2S(=O)(=O)c2cccs2)on1 (configuration not stated)	-1.6	2.5	0.7	2.8	-2.5	0.1
O=C(Nc1ccc(F)cc1)C1CCCN1S(=O)(=O)c1ccc(Br)cc1 (configuration not stated)	-2.6	-8.8	0.1	3.1	25.4*	5.3
O=C(Nc1ccc(F)c(Cl)c1)Nc1csc2ccccc12	7.5	17.5	34.3*	20.1	-11.4	-25.6
CCOC(=O)c1sc(NC(=O)Nc2ccccc2)cc1C	4.6	15.4	45.7*	18.1	-7.2	-19.5
CCOC(=O)c1c(S(=O)(=O)NCC(=O)Nc2cc(C)ccc2C)c(C)n(C)c1C	-5.1	9.2	15.9	-0.7	-2.8	-5.1
OC(C#CCN1CCCCCC1)(c1ccccc1)c1cccnc1 (configuration not stated)	-18.4	82.1*	55.3*	12.8	-60.5	-32.1
COc1ccc2c(c1)OC[C@H]1[C@H]2N2C(=O)c3cc(F)ccc3NC(=O)[C@@]2(C)[C@H]1c1ccccc1	-6.1	56.7*	12.2	3.7	-14.7	-27.5
O=S(=O)(NCCS(=O)(=O)N1CCN(c2ccc(F)cc2)CC1)c1ccc(F)cc1	4.2	-11.2	2.8	19.4	-4.0	-6.0
Cc1noc(C)c1COc1ccc(C(=O)Nc2cccnc2)cc1	-16.7	32.4*	10.3	0.5	-22.3	-6.7
CCOC(=O)C1=C[C@@H](C(C)(C)C)N(S(=O)(=O)c2ccccc2C)[C@H]1c1ccc(Cl)cc1	1.5	-7.5	-1.3	-0.2	-5.2	3.1
CC1(C(=O)NS(=O)(=O)c2cccs2)CCN1C(=O)c1ccccc1 (configuration not stated)	0.3	0.7	1.7	0.4	1.1	0.6
COc1ccc(S(=O)(=O)N2CCC(O)(c3ccc(Cl)cc3)CC2)cc1	-5.7	8.7	1.9	5.0	-6.7	-13.5
CCCCN1C(=O)/C(=C/C=C2/CC(C)(C)CN2C)SC1=S	46.8*	24.7	36.1*	34.2*	-10.8	-14.7
CC1(C(=O)NCc2ccccc2)CN(S(C)(=O)=O)CC(=O)N1C1CC1 (configuration not stated)	0.3	-7.3	5.2	0.5	3.9	-2.2
Cc1ccc2nc(-c3ccc(Cl)cc3)c(Cc3ccccn3)n2c1	0.5	1.4	-5.2	2.5	4.2	3.9
CN1/C(=C\C(=O)c2ccco2)C(C)(C)c2ccccc21	4.2	37.5*	43.6*	9.7	-19.7	-13.7
SMILES	M5 ag	M4 antag	CHRM5 antagonist	M4 ag	CHRM4 PAM	M5 PAM
CCC(C)Sc1cc(-c2nc3ccc(C)cn3c2NCc2ccccc2)ccc1OC (configuration not stated)	-2.0	72.0*	29.1*!	14.8	-13.3	-38.7
C[C@H](c1ccccc1)N1C[C@@H](COCc2ccccc2)Oc2cc(N3CC[C@@H](N(C)C)C3)ccc2S1(=O)=O	1.7	-0.1	0.8	10.2	-0.3	-1.4
COc1ccc(-c2csc(NC(=O)CN3C(=O)C4CC=CCC4C3=O)n2)cc1OC (configuration not stated)	-0.9	8.2	28.6*	8.5	-5.5	-13.5
CCOc1ccc(C2NCCc3cc(OC)c(OC)cc32)cc1OC (configuration not stated)	-2.5	-10.8	-2.4	1.3	13.6*	7.8
N#C/C(=N/Nc1ccccc1[N+](=O)[O-])C(N)=S	5.0	10.2	29.4*	16.8	-9.2	-11.8
CC1=CCC[C@@H]2[C@]3(CC/C(=C/CO)CO)CO[C@@]2(C1)[C@@H](O)C[C@H]3C	2.7	-12.9	1.8	2.8	12.4	-3.4
CCC(C)NC(=O)C(NS(=O)(=O)c1cccc2nsnc12)c1ccccc1 (configuration not stated)	-9.4	-15.4	-2.1	0.6	4.9	35.2*
CCOC(=O)[C@]12CCCC=C1N(Cc1ccco1)C(=O)[C@H](CC(=O)NCc1cccc(C(F)(F)F)c1)C2	0.0	-4.5	5.4	-1.1	3.6	-6.2
C/C(=N/NC(=O)c1cc(-c2ccccc2)nc2c(Cl)cccc12)c1cccnc1	3.9	-3.5	-11.0	1.8	25.6*	24.9*
O=C(NCc1ccccc1)c1ccc(CN2CCC(Cc3ccccc3)CC2)cc1	-6.1	19.5	23.1	3.7	-16.9	-16.5
CCN=C(NCC)SC1CC(=O)N(c2cccc(OC)c2)C1=O (configuration not stated)	5.0	27.1*	25.2	17.4	-14.3	-20.4
O=C(OCC(=O)N1N=C(c2ccc(Cl)cc2)CC1c1ccco1)c1cccnc1 (configuration not stated)	6.0	-4.9	-0.9	0.7	8.3	18.1*
Cc1ccc(NC(=O)c2cncc(Br)c2)c([N+](=O)[O-])c1	-0.5	-8.7	-1.0	1.0	22.5*	-1.7
COc1ccc(CN2C(=O)CCC2(C)c2nnnn2-c2ccc3c(c2)OCCO3)cc1OC (configuration not stated)	2.0	10.9	8.8	-0.8	0.8	0.7
CCN1CCN(c2ccc(NC(=O)c3cccc(OCc4ccccc4)c3)cc2)CC1	-7.7	18.3	33.0*	8.6	-24.3	-19.2
CN(Cc1cn(Cc2ccc(Cl)cc2)nn1)C1CN(Cc2cn(Cc3ccc(Cl)cc3)nn2)S(=O)(=O)C1 (configuration not stated)	4.8	9.3	10.0	17.5	-7.9	-15.9
